Key:
Assay type in all cases: functional
[1] = (§1) Cytotoxicity against human Hs578T cells assessed as growth inhibition after 48 hrs by SRB assay; details: Hs-578T
How it was run: (§2)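 NCI 60-cell-line five-dose screen at […]. Drug exposure was 48 h, followed by sulforhodamine B protein staining. GI50, TGI and LC50 were calculated against a time-zero control and untreated plates, with dose–response curves plotted from log10 concentration.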

Hs-578T = experiment: as §1; how it was run: as §2
OVCAR-8 = experiment: Cytotoxicity against human OVCAR8 cells assessed as growth inhibition after 48 hrs by SRB assay
How it was run: (§3)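 NCI 60-cell-line screen, five-dose stage: each cell line exposed for 48 h to five concentrations spanning five log steps; cellular protein measured by sulforhodamine B colorimetry. A time-zero cell control and plates without drug are used to derive GI50, TGI and LC50 from log-concentration dose-response curves.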

HCT-116 = experiment: Cytotoxicity against human HCT116 cells assessed as growth inhibition after 48 hrs by SRB assay; how it was run: as §2
KM12 = experiment: Cytotoxicity against human KM12 cells assessed as growth inhibition after 48 hrs by SRB assay; how it was run: as §2
T47D = experiment: Cytotoxicity against human T47D cells assessed as growth inhibition after 48 hrs by SRB assay
How it was run: (§4)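 NCI 60-cell-line screen, two stages. Five-dose testing at […]. Cellular protein measured by sulforhodamine B colorimetry after 48 h drug exposure. A time-zero control and drug-free plates are used to derive GI50, TGI and LC50 from dose-response curves plotted as log10 concentration per cell line.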

MOLT-4 = experiment: Cytotoxicity against human MOLT4 cells assessed as growth inhibition after 48 hrs by SRB assay; how it was run: as §3
RPMI-8226 = experiment: Cytotoxicity against human RPMI8226 cells assessed as growth inhibition after 48 hrs by SRB assay; how it was run: as §3
TK-10 = experiment: Cytotoxicity against human TK10 cells assessed as growth inhibition after 48 hrs by SRB assay; how it was run: as §4
SK-OV-3 = experiment: Cytotoxicity against human SKOV3 cells assessed as growth inhibition after 48 hrs by SRB assay; how it was run: as §3
SF-295 = experiment: Cytotoxicity against human SF295 cells assessed as growth inhibition after 48 hrs by SRB assay; how it was run: as §3
K562 = experiment: Cytotoxicity against human K562 cells assessed as growth inhibition after 48 hrs by SRB assay; how it was run: as §2
CAKI-1 = experiment: Cytotoxicity against human CAKI-1 cells assessed as cell growth at 10 uM after 48 hrs by SRB assay; details: CAKI-1, 48 h, read-out: Activity
SNB-75 = experiment: Cytotoxicity against human SNB75 cells assessed as growth inhibition after 48 hrs by SRB assay; how it was run: as §4
UACC-62 = experiment: Cytotoxicity against human UACC62 cells assessed as growth inhibition after 48 hrs by SRB assay; how it was run: as §4
SK-MEL-5 = experiment: Cytotoxicity against human SK-MEL-5 cells assessed as growth inhibition after 48 hrs by SRB assay; how it was run: as §3
SW-620 = experiment: Cytotoxicity against human SW620 cells assessed as growth inhibition after 48 hrs by SRB assay; how it was run: as §4
M14 = experiment: Cytotoxicity against human M14 cells assessed as growth inhibition after 48 hrs by SRB assay; how it was run: as §2
[2] = (§5) Cytotoxicity against human UACC257 cells assessed as growth inhibition after 48 hrs by SRB assay; details: UACC-257, 48 h; how it was run: as §4
UACC-257 = experiment: as §5; how it was run: as §4
MDA-MB-231 = experiment: Cytotoxicity against human MDA-MB-231 cells assessed as growth inhibition after 48 hrs by SRB assay; how it was run: as §3
MCF7 = experiment: Cytotoxicity against human MCF7 cells assessed as growth inhibition after 48 hrs by SRB assay; how it was run: as §3
[3] = (§6) Cytotoxicity against human EKVX cells assessed as growth inhibition after 48 hrs by SRB assay; how it was run: as §2
EKVX = experiment: as §6; how it was run: as §2
NCI-H226 = experiment: Cytotoxicity against human NCI-H226 cells assessed as growth inhibition after 48 hrs by SRB assay; how it was run: as §3
SNB-19 = experiment: Cytotoxicity against human SNB19 cells assessed as growth inhibition after 48 hrs by SRB assay; how it was run: as §4
SF-268 = experiment: Cytotoxicity against human SF268 cells assessed as growth inhibition after 48 hrs by SRB assay; how it was run: as §3
HCC 2998 = experiment: Cytotoxicity against human HCC2998 cells assessed as growth inhibition after 48 hrs by SRB assay; how it was run: as §2
OVCAR-3 = experiment: Cytotoxicity against human OVCAR3 cells assessed as cell growth at 10 uM after 48 hrs by SRB assay; details: OVCAR-3, 48 h, read-out: Activity
How it was run: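 First stage of the NCI 60 human tumour cell line screen: a single dose is tested against every line. Cell growth is read as cellular protein by sulforhodamine B colorimetry after 48 h of drug exposure, with reference to a time-zero control and to untreated plates.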

HT-29 = experiment: Cytotoxicity against human HT-29 cells assessed as cell growth at 10 uM after 48 hrs by SRB assay; details: HT-29, 48 h, read-out: Activity

Q: With `CN(C)CCCSc1nc2ccc3c(c2[nH]1)C(=O)c1ccccc1C3=O` as the compound, how does the GI50 [1] read?
A: Its GI50 is 4.84 µM.

Q: And the TGI [1]?
A: Its TGI is 22.9 µM.

Q: And the CC50 ([1]; read-out: LC50 (the source's name))?
A: The CC50 was 65 µM.

Q: And the “growth inhibition (GI)” value (Hs-578T)?
A: Its value is “Dose-dependent effect”.

Q: And the “growth inhibition (GI)” value (OVCAR-8)?
A: Its value is “Dose-dependent effect”.

Q: What about the GI50 (OVCAR-8; OVCAR-8, 48 h) of the same compound?
A: Its GI50 is 6.12 µM.

Q: And the TGI (OVCAR-8; OVCAR-8, 48 h)?
A: The TGI was 21.5 µM.

Q: What about the “growth inhibition (GI)” value (HCT-116) of the same compound?
A: The value was “Dose-dependent effect”.

Q: And the GI50 (HCT-116; HCT-116, 48 h)?
A: Its GI50 is 1.85 µM.

Q: What about the TGI (HCT-116; HCT-116, 48 h) of the same compound?
A: Its TGI is 8.75 µM.

Q: And the “growth inhibition (GI)” value (KM12)?
A: Its value is “Dose-dependent effect”.

Q: And the GI50 (KM12; KM12, 48 h)?
A: The GI50 was 1.96 µM.

Q: What about the TGI (KM12; KM12, 48 h) of the same compound?
A: Its TGI is 7.24 µM.

Q: What about the CC50 (KM12; KM12, 48 h, read-out: LC50 (the source's name)) of the same compound?
A: The CC50 was 27.4 µM.

Q: What about the GI50 (T47D) of the same compound?
A: Its GI50 is 8.73 µM.

Q: And the TGI (T47D)?
A: The TGI was 24.8 µM.

Q: And the “growth inhibition (GI)” value (T47D)?
A: The value was “Dose-dependent effect”.

Q: And the “growth inhibition (GI)” value (MOLT-4)?
A: Its value is “Dose-dependent effect”.

Q: What about the GI50 (MOLT-4; MOLT-4, 48 h) of the same compound?
A: Its GI50 is 2.06 µM.

Q: What about the TGI (MOLT-4; MOLT-4, 48 h) of the same compound?
A: Its TGI is 6.6 µM.

Q: What about the “growth inhibition (GI)” value (RPMI-8226) of the same compound?
A: Its value is “Dose-dependent effect”.

Q: What about the GI50 (RPMI-8226; RPMI-8226, 48 h) of the same compound?
A: The GI50 was 1.25 µM.

Q: And the TGI (RPMI-8226; RPMI-8226, 48 h)?
A: Its TGI is 4.62 µM.

Q: What about the “growth inhibition (GI)” value (TK-10) of the same compound?
A: Its value is “Dose-dependent effect”.

Q: And the GI50 (TK-10; TK-10, 48 h)?
A: Its GI50 is 1.37 µM.

Q: What about the TGI (TK-10; TK-10, 48 h) of the same compound?
A: The TGI was 13.5 µM.

Q: What about the “growth inhibition (GI)” value (SK-OV-3) of the same compound?
A: Its value is “Dose-dependent effect”.

Q: And the GI50 (SK-OV-3; SK-OV-3, 48 h)?
A: Its GI50 is 1.72 µM.

Q: And the TGI (SK-OV-3; SK-OV-3, 48 h)?
A: The TGI was 20.7 µM.

Q: And the “growth inhibition (GI)” value (SF-295)?
A: The value was “Dose-dependent effect”.

Q: What about the GI50 (SF-295; SF-295, 48 h) of the same compound?
A: Its GI50 is 14.8 µM.

Q: What about the TGI (SF-295; SF-295, 48 h) of the same compound?
A: The TGI was 28.4 µM.

Q: And the “growth inhibition (GI)” value (K562)?
A: The value was “Dose-dependent effect”.

Q: And the GI50 (K562; K562, 48 h)?
A: Its GI50 is 2.04 µM.

Q: And the TGI (K562; K562, 48 h)?
A: The TGI was 4.73 µM.

Q: What about the CC50 (K562; K562, 48 h, read-out: LC50 (the source's name)) of the same compound?
A: Its CC50 is 13.6 µM.

Q: What about the growth at 10 µM (CAKI-1) of the same compound?
A: The growth at 10 µM was -14.9%.

Q: And the “growth inhibition (GI)” value (SNB-75)?
A: Its value is “Dose-dependent effect”.

Q: What about the GI50 (SNB-75; SNB-75, 48 h) of the same compound?
A: The GI50 was under 0.01 µM.

Q: And the TGI (SNB-75; SNB-75, 48 h)?
A: The TGI was under 0.01 µM.

Q: And the “growth inhibition (GI)” value (UACC-62)?
A: Its value is “Dose-dependent effect”.

Q: What about the GI50 (UACC-62; UACC-62, 48 h) of the same compound?
A: Its GI50 is 10.8 µM.

Q: And the TGI (UACC-62; UACC-62, 48 h)?
A: Its TGI is 23 µM.

Q: What about the “growth inhibition (GI)” value (SK-MEL-5) of the same compound?
A: The value was “Dose-dependent effect”.

Q: What about the GI50 (SK-MEL-5; SK-MEL-5, 48 h) of the same compound?
A: The GI50 was 11.1 µM.

Q: And the TGI (SK-MEL-5; SK-MEL-5, 48 h)?
A: The TGI was 23.1 µM.

Q: And the “growth inhibition (GI)” value (SW-620)?
A: Its value is “Dose-dependent effect”.

Q: And the GI50 (SW-620; SW-620, 48 h)?
A: The GI50 was 1.99 µM.

Q: And the TGI (SW-620; SW-620, 48 h)?
A: The TGI was 6.29 µM.

Q: And the “growth inhibition (GI)” value (M14)?
A: The value was “Dose-dependent effect”.

Q: What about the GI50 (M14; M14, 48 h) of the same compound?
A: Its GI50 is 7.05 µM.

Q: What about the TGI (M14; M14, 48 h) of the same compound?
A: The TGI was 20.7 µM.

Q: What about the GI50 [2] of the same compound?
A: Its GI50 is 19.8 µM.

Q: What about the TGI [2] of the same compound?
A: Its TGI is 34.1 µM.

Q: What about the “growth inhibition (GI)” value (UACC-257) of the same compound?
A: The value was “Dose-dependent effect”.

Q: What about the “growth inhibition (GI)” value (MDA-MB-231) of the same compound?
A: The value was “Dose-dependent effect”.

Q: What about the GI50 (MDA-MB-231; MDA-MB-231, 48 h) of the same compound?
A: Its GI50 is 4.96 µM.

Q: What about the TGI (MDA-MB-231; MDA-MB-231, 48 h) of the same compound?
A: The TGI was 19.3 µM.

Q: And the “growth inhibition (GI)” value (MCF7)?
A: The value was “Dose-dependent effect”.

Q: What about the GI50 (MCF7; MCF7, 48 h) of the same compound?
A: Its GI50 is 0.202 µM.

Q: What about the TGI (MCF7; MCF7, 48 h) of the same compound?
A: Its TGI is 4.21 µM.

Q: And the GI50 [3]?
A: The GI50 was 4.2 µM.

Q: And the TGI [3]?
A: The TGI was 20.1 µM.

Q: What about the “growth inhibition (GI)” value (EKVX) of the same compound?
A: The value was “Dose-dependent effect”.

Q: And the “growth inhibition (GI)” value (NCI-H226)?
A: The value was “Dose-dependent effect”.

Q: What about the TGI (NCI-H226; NCI-H226, 48 h) of the same compound?
A: The TGI was 22.1 µM.

Q: What about the “growth inhibition (GI)” value (SNB-19) of the same compound?
A: Its value is “Dose-dependent effect”.

Q: What about the GI50 (SNB-19; SNB-19, 48 h) of the same compound?
A: The GI50 was 7.2 µM.

Q: And the TGI (SNB-19; SNB-19, 48 h)?
A: The TGI was 20.7 µM.

Q: What about the “growth inhibition (GI)” value (SF-268) of the same compound?
A: Its value is “Dose-dependent effect”.

Q: And the GI50 (SF-268; SF-268, 48 h)?
A: The GI50 was 4.34 µM.

Q: And the TGI (SF-268; SF-268, 48 h)?
A: Its TGI is 17.7 µM.

Q: What about the “growth inhibition (GI)” value (HCC 2998) of the same compound?
A: Its value is “Dose-dependent effect”.

Q: What about the GI50 (HCC 2998; HCC 2998, 48 h) of the same compound?
A: The GI50 was 4.14 µM.

Q: What about the TGI (HCC 2998; HCC 2998, 48 h) of the same compound?
A: The TGI was 17.7 µM.

Q: And the CC50 (HCC 2998; HCC 2998, 48 h, read-out: LC50 (the source's name))?
A: Its CC50 is 43.4 µM.

Q: And the growth at 10 µM (OVCAR-3)?
A: Its growth at 10 µM is 59.3%.

Q: And the growth at 10 µM (HT-29)?
A: The growth at 10 µM was 17.8%.
